Assay results as given in PMC4435052 (Combinatorial Chemistry & High Throughput Screening, 2015).
“Also recorded” adds a separate entry of the source.

What was measured:
[1] = biological target: MgcRacGAP(345-618) GAP domain (Homo sapiens, UniProt Q9H0H5); test: Primary biochemical GAP activity assay, Rac1
Summary of the method: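 Rac1(F28L) 600 nM with MgcRacGAP(345-618) at 2 nM in 15 mM Hepes pH 7.5, 20 mM NaCl, 1 mM EGTA, 0.02% Tween 20, 0.1 mg/mL BSA, 2% DMSO, 150 µM GTP; 2 h at room temperature. GDP detected by ADP Hunter Plus at half volumes (resorufin ex 530/em 590 nm). Test compound at 0.1-100 µM, with or without protein pre-incubation before GTP; n=8; control-normalized, fits constrained 0-100%.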

[2] = biological target: T1, BCR(1010-1271) GAP domain (Homo sapiens, UniProt P11274); test: Counter/selectivity GAP activity assay with BCR GAP domain in place of MgcRacGAP; format: biochemical
T1 sequence (P11274 1010-1271): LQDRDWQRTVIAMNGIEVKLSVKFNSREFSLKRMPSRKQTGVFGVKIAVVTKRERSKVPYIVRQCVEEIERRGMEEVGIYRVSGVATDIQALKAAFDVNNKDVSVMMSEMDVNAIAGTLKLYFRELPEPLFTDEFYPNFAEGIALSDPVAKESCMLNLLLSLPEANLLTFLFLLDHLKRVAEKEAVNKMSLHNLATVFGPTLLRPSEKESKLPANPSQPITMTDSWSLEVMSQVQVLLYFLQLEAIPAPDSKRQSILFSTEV
Summary of the method: (§1)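 Same buffer as the primary assay: Rac1(F28L) 600 nM, 150 µM GTP, 2% DMSO, 2 h at room temperature. GAP domain is BCR(1010-1271) at 200 nM or p50RhoGAP(205-439) at 50 nM, doses set for similar signal window. Test compound at 0.1-100 µM, with or without pre-incubation before GTP start. Read-out is ADP Hunter Plus fluorescence (ex 530/em 590 nm), normalized to plate controls.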

[3] = biological target: T2, p50RhoGAP(205-439) GAP domain (Mus musculus, UniProt Q5FWK3); test: Selectivity GAP activity assay with p50RhoGAP GAP domain; format: biochemical
T2 sequence (Q5FWK3 205-439): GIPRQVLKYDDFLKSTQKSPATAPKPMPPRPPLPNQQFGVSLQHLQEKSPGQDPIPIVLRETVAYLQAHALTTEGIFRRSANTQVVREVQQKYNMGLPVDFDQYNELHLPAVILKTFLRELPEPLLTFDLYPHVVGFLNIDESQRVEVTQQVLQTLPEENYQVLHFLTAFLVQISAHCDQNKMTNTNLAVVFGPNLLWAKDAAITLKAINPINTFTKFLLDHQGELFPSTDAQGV
Summary of the method: as §1

[4] = biological target: MgcRacGAP GAP activity on wild type Rac1 (Homo sapiens, UniProt Q9H0H5); test: Single turnover GAP assay with GTP-loaded wild type Rac1; format: biochemical; conditions: GTP-loaded wild type Rac1, 50 µM
MgcRacGAP GAP activity on wild type Rac1, sequence (Q9H0H5 345-618): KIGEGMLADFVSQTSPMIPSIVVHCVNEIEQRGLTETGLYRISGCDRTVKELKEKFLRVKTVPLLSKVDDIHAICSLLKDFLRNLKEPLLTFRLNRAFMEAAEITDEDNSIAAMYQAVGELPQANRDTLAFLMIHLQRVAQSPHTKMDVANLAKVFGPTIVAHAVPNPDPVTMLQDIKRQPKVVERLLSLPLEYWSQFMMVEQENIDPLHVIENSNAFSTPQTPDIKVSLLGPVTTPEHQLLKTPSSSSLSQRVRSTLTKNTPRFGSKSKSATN

[5] = biological target: MgcRacGAP-stimulated activity of wild type Rac1 (Homo sapiens, UniProt Q9H0H5); test: Multiple-turnover GTPase assay with wild type Rac1; format: biochemical; conditions: wild type Rac1, data not shown
MgcRacGAP-stimulated activity of wild type Rac1, sequence (Q9H0H5 345-618): as above
Summary of the method: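 Wild-type Rac1 […] in the 2x mix, combined with test compound in GTPase/GAP buffer. MgcRacGAP serially diluted in (0.1-100 nM) and held 2 h at room temperature. Started with 2x GTP (10 µM) and run 2 h more. Remaining GTP read by GTPase-Glo reagent (30 min), then detection solution; luminescence read after 10 min.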

Rac1-MgcRacGAP complex = Rac1-MgcRacGAP complex (Homo sapiens, UniProt P63000+Q9H0H5, Q61L); test: MgcRacGAP - Rac1 Q61L binding assay, bio-layer interferometry; conditions: 12.5-50 µM, dose dependent
Rac1-MgcRacGAP complex, sequence (Q9H0H5 345-618, stated change not applied, one chain of several): as the sequence (Q9H0H5 345-618) above

MDA-MB-231 cells [6] = test: Cell proliferation by live cell imaging; format: cell-based, human
Summary of the method: (§2)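 Cells cultured in EMEM, DMEM or RPMI 1640 with 10% FBS, seeded at 1,600 cells/well 6-12 h before treatment. Exposed up to 72 h to test compound (5-80 µM), DMSO as negative control, or 20 µM benzethonium chloride as kill control. CellTox Green in medium; live imaging gave toxicity (green fluorescence) and proliferation (phase-contrast confluency). Replicate sets.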

MDA-MB-231 cells [7] = test: Cytotoxicity, CellTox Green live cell imaging; format: cell-based, human
Summary of the method: as §2

RWPE-1 cells = test: Cell viability dose response in slow growing cells; format: cell-based, human; conditions: 72 h dose response 5-80 µM
Summary of the method: as §2

HeLa cells [8] = format: cell-based, human
Summary of the method: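 HeLa cells synchronized by double thymidine block: 2 mM thymidine at plating for 19 h, three PBS washes, release into fresh medium, second 2 mM block 9 h later, washed after 16 h. Released with or without test compound (10-80 µM) or nocodazole (165 nM). Tracked by live-cell phase imaging for cell rounding and death.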

A549 cells [9] = test: FUCCI cell cycle reporter assay; format: cell-based, human; conditions: 80 µM, from 6 h after exposure
Summary of the method: (§3)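 A549 cells at 50,000/well received Premo gemini-GFP (G2/M) and Cdt-RFP (G1/S) 1:1 24 h after plating. After overnight incubation, replated at 1,600 cells/well. Imaged hourly by phase contrast, green and red fluorescence. 14 h later given 80 µM test compound, DMSO, or 20 µM benzethonium chloride, then followed hourly.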

HeLa cells [10] = test: Immunofluorescence analysis of cell division morphology; format: cell-based, human; conditions: 25 µM, 48 h
Summary of the method: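 HeLa cells on fibronectin-coated coverslips, treated 3-48 h with DMSO or 25 µM test compound. Fixed in ice-cold methanol and stained with mouse anti-α-tubulin and goat anti-MgcRacGAP. Detected with Alexa Fluor 488 and 647 secondaries; DAPI-containing mountant. Imaged by widefield fluorescence microscopy.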

A549 cells [11] = format: cell-based, human; conditions: 25 µM
Summary of the method: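 A549 cells in chamber slides, treated 3-48 h with DMSO or 25 µM test compound. Stained with phalloidin, Hoechst 33342, anti-α-tubulin and anti-MgcRacGAP. Cells scored as normal (mononuclear), mitotic (rounded), multinuclear or dead in at least eight random fields per condition. Reported as average percentage per time point.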

A549 cells [12] = test: Cellular movement, tracking of individual cells in 2D culture; format: cell-based, human; conditions: 25 µM, 24 h
Summary of the method: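 A549 cells seeded at 10,000/well and given DMSO or 25 µM test compound 6 h later. Imaged every 5 min with a 20x objective for 24 h. Randomly chosen cells tracked individually to trace movement in 2D.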

MDA-MB-231 cells [13] = test: Scratch-wound Matrigel invasion; format: cell-based, human; conditions: 10-40 µM, increasing concentrations
Summary of the method: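 MDA-MB-231 cells at 40,000/well on Matrigel-precoated plates. After 16 h, near-confluent monolayers scratched, washed and overlaid with Matrigel (8 mg/mL). After 30 min at 37°C, medium with DMSO or test compound (10-40 µM final) added. Scratch-wound imaging followed; relative wound density computed per image; n=4.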

A549 cells [14] = test: Cytotoxicity by live cell imaging; format: cell-based, human; conditions: 80 µM
Summary of the method: as §3

[15] = tested on: essential replicative helicase of Staphylococcus aureus; conditions: 80 µM, ref PubChem AID 485395; cited from earlier work
[16] = proteins pre-incubated with compound before GTP addition
[17] = dose response 0.1-100 µM, no pre-incubation
[18] = prolonged periods of time, data not shown

MgcRacGAP(345-618) GAP domain, sequence (Q9H0H5 345-618): as above

Structure (SMILES): Cl.Cl.c1cc2cc(C3=NCCN3)ccc2cc1C1=NCCN1 [MINC1, 2,6-bis(4,5-dihydro-1H-imidazol-2-yl)naphthalene dihydrochloride]
- maximum inhibition reached by dose response curves [1]: 80-90%
- IC50 ([1]; IC50 MgcRacGAP, dose response 0.1-100 µM, no pre-incubation): 15 ± 5 µM
- Hill slope ([1]; dose response, no pre-incubation): 0.9
- Hill slope, pre-incubation [1, 16]: 0.7
- activity towards BCR [2, 17]: no detectable activity
- activity towards BCR, pre-incubation [2, 16]: no detectable activity
- activity towards p50RhoGAP [3, 17]: no detectable activity
- activity towards p50RhoGAP, pre-incubation [3, 16]: no detectable activity
- effect on MgcRacGAP GAP activity, single turnover assay [4]: no effect
- inhibition of MgcRacGAP-stimulated activity, multiple-turnover assay [5]: did not detect any notable inhibition
- dissociation of Rac1-MgcRacGAP complex (Rac1-MgcRacGAP complex): slowed down the dissociation process; also recorded: decreased dissociation rate
- IC50 (MDA-MB-231 cells [6]; Homo sapiens, MDA-MB-231, 48 h, read-out: IC50 cell proliferation): 17 µM
- concentration that caused cell proliferation to cease (MDA-MB-231 cells [6]; highly proliferative cells): ≥ 20 µM
- concentration at which cell death was observed (MDA-MB-231 cells [7]; [18]): 80 µM
- cell toxicity at concentrations that stop proliferation (MDA-MB-231 cells [7]; ≥20 µM, highly proliferative cells): without detectable cell toxicity
- effect on cell viability in slow growing cells (RWPE-1 cells): negligible effects on cell viability
- time to cell rounding, non-synchronized cells (HeLa cells [8]; after compound addition): approximately 3 h
- time to cell rounding, synchronized cells (HeLa cells [8]; after release from double thymidine block): 8 to 10 h
- concentration at which cell death was observed (HeLa cells [8]; [18]): 80 µM
- cell cycle state (A549 cells [9]): arrested in G2/M-phase
- multinucleated cells versus control (HeLa cells [10]): showed more multinucleated cells
- time of peak of cells with mitotic phenotype (A549 cells [11]): ≤ 9 h
- percentage of multinucleated cells (A549 cells [11]; during 24h treatment): increased over time
- cell motility (A549 cells [12]): lost almost all motility
- wound-healing rate (MDA-MB-231 cells [13]): decreased wound-healing rates; also recorded: decreasing ability to migrate
- tolerance of high concentration (A549 cells [14]): could tolerate such high concentrations
- reported bioactivity [15]: marginal activity
